Key:
Format in all cases: functional
[1] = test system: DU-145; test: Inhibition of cell growth was determined in DU145 cell line of human prostate tumor using MTT assay, on day 6 after treatment; conditions: DU-145, 144 h, read-out: ID50 (the source's name)
Summary of the method: (§1)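 Cells in Eagle's MEM with 10% fetal calf serum and nonessential amino acids were seeded at 500 cells/well and incubated overnight at 37 °C in humidified 95% air/5% CO2. Drug dilutions were then added, each concentration in quadruplicate, with buffer-only control columns, for 6 days. MTT (25 µL of 5 mg/mL) was added for 4 h at 37 °C.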

[2] = test system: DuPro; test: Inhibition of cell growth was determined in DUPRO cell line of human prostate tumor using MTT assay, on day 6 after treatment; conditions: 144 h, read-out: ID50 (the source's name); summary of the method: as §1
[3] = test system: LNCaP; test: Inhibition of cell growth was determined in LNCaP cell line of human prostate tumor using MTT assay, on day 6 after treatment; conditions: 144 h, read-out: ID50 (the source's name); summary of the method: as §1
[4] = test system: PC-3; test: Inhibition of cell growth was determined in PC-3 cell line of human prostate tumor using MTT assay, on day 6 after treatment; conditions: PC-3, 144 h, read-out: ID50 (the source's name); summary of the method: as §1

Row | SMILES | IC50 [1] [nM] | IC50 [2] [nM] | IC50 [3] [nM] | IC50 [4] [nM]
1 | CCNC/C=C\CNCCCCNC/C=C\CNCCCCNCC | 340 | > 31200 | 540 | > 31200
2 | CCNC/C=C\CNC/C=C\CNC/C=C\CNC/C=C\CNCC |  |  | 550 | 200
3 | CCNC/C=C\CNC/C=C\CNCCCCNC/C=C\CNCC |  | > 31200 | 320 | 
4 | CCNC/C=C\CNCCCCNCCCCNCCCCNCC |  |  | 140 | 
5 | CCNC/C=C\CNC/C=C\CNC/C=C\CNCCCCNCC |  | > 31200 | 240 | > 31200
6 | CCNCCCCNC/C=C\CNCCCCNCCCCNCC | 80 |  | 90 | > 31200
7 | CCNC/C=C\CNC/C=C\CNCCCCNCCCCNCC |  |  | 150 | > 31200
8 | CCNC/C=C\CNCCCCNCCCCNC/C=C\CNCC |  | 250 | 300 | 500
9 | CCNCCCCNC/C=C\CNC/C=C\CNCCCCNCC |  |  | 150 | > 31200

Source: ChEMBL document CHEMBL1134338, “cis-Unsaturated analogues of 3,8,13,18,23-pentaazapentacosane (BE-4-4-4-4): synthesis and growth inhibitory effects on human prostate cancer cell lines” (2001)
